Measurements: ChEMBL document CHEMBL1157410, “7-aryl 1,5-dihydro-benzo[e][1,4]oxazepin-2-ones and analogs as non-steroidal progesterone receptor antagonists” (Bioorg Med Chem, 2008)
The source made the active and inactive calls. No cut-off for these calls is given here.

Legend:
[1] = biological target: T1, Estrogen receptor (Homo sapiens) (UniProt P03372); test: Antagonist activity at cloned estrogen receptor-ligand binding domain expressed in african green monkey COS7 cells by GAL4 luciferase reporter assay upto 10 uM; format: cell-based; conditions: COS-7
T1 sequence (whole entry): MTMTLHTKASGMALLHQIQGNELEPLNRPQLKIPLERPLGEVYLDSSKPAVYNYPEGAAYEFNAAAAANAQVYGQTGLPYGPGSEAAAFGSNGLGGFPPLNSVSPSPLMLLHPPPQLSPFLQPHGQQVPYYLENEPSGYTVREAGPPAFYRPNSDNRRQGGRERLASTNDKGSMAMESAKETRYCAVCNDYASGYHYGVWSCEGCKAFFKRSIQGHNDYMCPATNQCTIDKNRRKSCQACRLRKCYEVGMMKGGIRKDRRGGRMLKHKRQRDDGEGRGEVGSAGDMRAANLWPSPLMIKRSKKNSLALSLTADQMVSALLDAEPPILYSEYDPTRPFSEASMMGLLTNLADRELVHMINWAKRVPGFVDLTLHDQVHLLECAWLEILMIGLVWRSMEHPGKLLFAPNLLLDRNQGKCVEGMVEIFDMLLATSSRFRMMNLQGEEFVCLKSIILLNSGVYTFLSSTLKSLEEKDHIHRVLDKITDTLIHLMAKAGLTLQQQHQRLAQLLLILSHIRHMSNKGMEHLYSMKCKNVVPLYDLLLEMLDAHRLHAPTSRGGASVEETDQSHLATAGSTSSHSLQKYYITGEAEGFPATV
Procedure, shortened: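 COS-7 cells in phenol red-free DMEM with 10% charcoal/dextran-treated FBS were transfected for 16 h with a GAL4-DBD/receptor-LBD fusion plasmid and a GAL4_UAS (5 copies, E1b TATA) luciferase reporter, 50 ng/well each. Cells were then given compound for 20 h, and luciferase activity was read from cell lysates by luminometer.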

[2] = biological target: T2, Glucocorticoid receptor (Homo sapiens, UniProt P04150); test: Antagonist activity at cloned glucocorticoid receptor-ligand binding domain expressed in african green monkey COS7 cells by GAL4 luciferase reporter assay; format: cell-based, COS-7
T2 sequence (P04150 whole entry): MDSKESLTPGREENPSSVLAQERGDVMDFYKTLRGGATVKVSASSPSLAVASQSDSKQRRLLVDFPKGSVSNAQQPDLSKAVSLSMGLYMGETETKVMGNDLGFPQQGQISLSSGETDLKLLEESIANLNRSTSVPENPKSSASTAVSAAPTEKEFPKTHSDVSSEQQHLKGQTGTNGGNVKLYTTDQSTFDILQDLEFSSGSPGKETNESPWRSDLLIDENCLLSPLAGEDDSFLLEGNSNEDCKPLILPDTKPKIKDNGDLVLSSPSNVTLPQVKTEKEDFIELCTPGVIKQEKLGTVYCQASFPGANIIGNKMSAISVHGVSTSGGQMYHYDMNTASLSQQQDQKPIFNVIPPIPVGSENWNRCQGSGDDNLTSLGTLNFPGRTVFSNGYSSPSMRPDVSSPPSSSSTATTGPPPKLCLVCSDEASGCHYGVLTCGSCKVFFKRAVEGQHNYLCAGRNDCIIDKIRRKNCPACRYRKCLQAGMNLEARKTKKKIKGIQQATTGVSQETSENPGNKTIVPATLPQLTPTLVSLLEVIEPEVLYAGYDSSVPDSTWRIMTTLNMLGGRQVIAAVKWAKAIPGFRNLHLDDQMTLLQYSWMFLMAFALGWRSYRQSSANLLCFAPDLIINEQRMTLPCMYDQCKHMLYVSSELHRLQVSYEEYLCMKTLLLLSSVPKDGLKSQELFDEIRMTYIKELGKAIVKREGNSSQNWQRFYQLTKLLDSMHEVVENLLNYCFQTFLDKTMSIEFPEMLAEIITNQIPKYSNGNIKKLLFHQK

[3] = biological target: T3, Mineralocorticoid receptor (Homo sapiens) (UniProt P08235); test: (§1) Antagonist activity at cloned mineralocorticoid receptor-ligand binding domain expressed in african green monkey COS7 cells by GAL4 luciferase reporter assay; format: cell-based; conditions: COS-7; concentration not given here
T3 sequence (whole entry): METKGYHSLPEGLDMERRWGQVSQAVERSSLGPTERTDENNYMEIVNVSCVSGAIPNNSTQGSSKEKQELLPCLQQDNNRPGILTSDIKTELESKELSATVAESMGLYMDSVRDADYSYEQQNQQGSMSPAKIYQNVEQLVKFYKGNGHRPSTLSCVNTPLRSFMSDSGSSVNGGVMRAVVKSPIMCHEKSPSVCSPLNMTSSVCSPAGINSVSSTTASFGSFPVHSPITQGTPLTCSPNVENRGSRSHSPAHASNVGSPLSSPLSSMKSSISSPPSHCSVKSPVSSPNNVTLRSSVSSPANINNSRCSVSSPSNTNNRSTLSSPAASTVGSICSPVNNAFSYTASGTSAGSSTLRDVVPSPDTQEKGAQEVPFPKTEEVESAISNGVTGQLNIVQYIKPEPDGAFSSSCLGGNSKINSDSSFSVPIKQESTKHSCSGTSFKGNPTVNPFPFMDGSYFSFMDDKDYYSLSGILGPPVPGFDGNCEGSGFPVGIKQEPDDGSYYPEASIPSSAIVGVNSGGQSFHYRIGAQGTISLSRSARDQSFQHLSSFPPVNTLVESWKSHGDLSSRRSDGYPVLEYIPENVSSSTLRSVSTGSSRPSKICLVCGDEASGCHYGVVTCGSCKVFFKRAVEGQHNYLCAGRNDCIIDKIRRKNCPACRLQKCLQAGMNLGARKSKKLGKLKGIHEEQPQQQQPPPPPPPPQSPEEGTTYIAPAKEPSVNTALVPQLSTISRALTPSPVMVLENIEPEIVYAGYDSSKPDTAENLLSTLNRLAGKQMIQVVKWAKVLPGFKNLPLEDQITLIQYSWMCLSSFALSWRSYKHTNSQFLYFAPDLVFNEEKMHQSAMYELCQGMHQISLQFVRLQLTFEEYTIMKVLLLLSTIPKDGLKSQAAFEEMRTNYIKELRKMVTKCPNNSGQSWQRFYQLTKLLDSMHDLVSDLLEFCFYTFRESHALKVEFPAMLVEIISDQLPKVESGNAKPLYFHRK
Procedure, shortened: (§2)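 GAL4 DNA-binding domain fused to receptor ligand-binding domain, one-hybrid format. LBD fusion and GAL4_UAS (5 copies, E1b minimal TATA) luciferase reporter plasmids, 50 ng/well each, transfected 16 h into COS-7 cells. Cells grown in phenol red-free DMEM with 10% charcoal/dextran-treated FBS. Compound exposure 20 h, then luciferase read on lysates. Mean of at least duplicate determinations.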

[4] = biological target: T4, Mineralocorticoid receptor (Homo sapiens, UniProt P08235); test: as §1; format: cell-based, COS-7; procedure, shortened: as §2
T4 sequence (P08235 whole entry): T3 sequence (whole entry)

CCC1(c2ccco2)OCC(=O)Nc2ccc(-c3cc(F)cc(C#N)c3)cc21 (configuration not stated)
Activity [1]: inactive
IC50 [2]: 190 nM
inhibition [3]: 82%
IC50 [4]: > 3000 nM

CC1(C)OCC(=O)Nc2ccc(-c3cc(F)cc(C#N)c3)cc21
Activity [1]: inactive
IC50 [2]: > 3000 nM
inhibition [3]: 32%
IC50 [4]: > 3000 nM

N#Cc1cc(F)cc(-c2ccc3c(c2)C(c2ccco2)(c2ccco2)OCC(=O)N3)c1
Activity [1]: inactive
IC50 [2]: 1300 nM
inhibition [3]: 60%
IC50 [4]: > 3000 nM
